# Ends that are not written are not given here.
# Assays:
# sirtuins = assay: Turnover of biotin-NAD as NAD alternate substrate; format: biochemical; conditions: 6-biotin-17-NAD; Supplemental Figure S12
# monoamine oxidases = conditions: used in the treatment of clinical depression; cited from earlier work
# SIRT1 = biological target: T1, SIRT1 (Homo sapiens, UniProt Q96EB6); assay: HPLC deacetylation assay, SIRT1; format: biochemical; conditions: 0.07 μM (1U) SIRT1, 500 μM NAD, peptide 0–500 μM, pH 8.0, 37°C, 0–20 min, at least duplicate
# T1 sequence (Q96EB6 1-747): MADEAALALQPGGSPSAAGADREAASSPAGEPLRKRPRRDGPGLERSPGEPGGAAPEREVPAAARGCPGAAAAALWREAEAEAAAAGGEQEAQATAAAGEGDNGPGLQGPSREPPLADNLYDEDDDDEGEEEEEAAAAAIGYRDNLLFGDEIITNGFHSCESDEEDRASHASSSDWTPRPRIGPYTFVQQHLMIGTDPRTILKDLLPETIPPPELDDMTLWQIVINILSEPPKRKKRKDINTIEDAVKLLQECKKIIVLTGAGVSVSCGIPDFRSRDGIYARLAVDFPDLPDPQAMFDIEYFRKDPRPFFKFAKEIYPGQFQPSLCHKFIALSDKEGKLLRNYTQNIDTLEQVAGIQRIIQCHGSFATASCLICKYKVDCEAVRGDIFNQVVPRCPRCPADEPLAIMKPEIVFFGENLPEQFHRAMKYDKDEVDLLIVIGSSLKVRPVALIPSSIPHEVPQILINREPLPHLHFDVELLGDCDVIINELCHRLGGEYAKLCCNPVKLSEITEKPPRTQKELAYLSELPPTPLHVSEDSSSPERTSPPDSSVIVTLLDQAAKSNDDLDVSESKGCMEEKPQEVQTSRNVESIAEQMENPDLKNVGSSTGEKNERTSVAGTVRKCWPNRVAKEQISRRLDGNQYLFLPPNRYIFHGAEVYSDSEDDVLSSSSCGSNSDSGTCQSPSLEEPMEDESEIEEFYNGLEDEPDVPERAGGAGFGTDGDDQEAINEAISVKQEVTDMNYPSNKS
# Sir2Tm = Sir2Tm (Thermotoga maritima, UniProt Q9WYW0); assay: HPLC deacetylation assay, Sir2Tm; format: biochemical, bacterial; conditions: pH 8.0, 37°C
# Chain of Sir2Tm (Q9WYW0 whole entry): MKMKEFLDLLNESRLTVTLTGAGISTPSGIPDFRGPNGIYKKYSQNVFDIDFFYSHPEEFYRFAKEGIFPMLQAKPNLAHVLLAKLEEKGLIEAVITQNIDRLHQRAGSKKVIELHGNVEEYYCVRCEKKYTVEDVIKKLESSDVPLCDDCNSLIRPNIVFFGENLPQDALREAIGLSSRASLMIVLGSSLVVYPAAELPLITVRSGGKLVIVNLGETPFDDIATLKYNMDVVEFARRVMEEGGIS
# Outline: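 Enzyme addition at 37°C started the reaction; Sir2Tm was refolded from inclusion bodies, ~90% pure. Aliquots at 0, 5, 10, 20 min were acid-quenched, urea-treated, ultrafiltered and resolved by C18 reverse-phase HPLC; integrated peak areas gave rate constants.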
compound,measurement,setting,value
6-biotin-17-NAD,use as NAD alternate substrate by sirtuins,sirtuins,can be turned over by sirtuins as an NAD alternate substrate
NNCCc1ccccc1 [phenethylhydrazine],monoamine oxidase inhibition,monoamine oxidases,well-established inhibitor of monoamine oxidases
"K382KAc: corresponding natural acetylated substrate, p53 (372–389) peptide containing acetyl-lysine at 382 (KKGQSTSRHKK(Ac)LMFKTEG; UniProt P04637 372-389, looked up, fragment)",deacetylation rate (apparent kcat),SIRT1,12.3 ± 0.7 min⁻¹
same,deacetylation rate (apparent kcat),"Sir2Tm; 0.3–0.15 μM Sir2Tm, 500 μM NAD, peptide 0–500 μM, 0–20 min, HPLC, at least duplicate",10.8 ± 1.5 min⁻¹
same,Km,"Sir2Tm; steady-state kinetics, Sir2Tm, 0.5 mM NAD, p53 (372–389) peptides",71.8 ± 24.5 µM

# Source: publication PMC3313494 (Journal of the American Chemical Society, 2012)
